Calls of active or inactive are those of the source. No cut-off for these calls is given here.
Tests used:
Furin = Furin (Homo sapiens, UniProt P09958); assay: Inhibition of recombinant soluble human furin using Phac-Arg-Val-Arg-Arg-AMC fluorogenic substrate
How it was run: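 Enzyme kinetic assay under standard conditions at pH 7.0, using recombinant soluble human furin and the fluorogenic AMC substrate. Inhibition constants were determined from the kinetics.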

dengue virus type 2 = assay: Antiviral activity against DENV-2 infected in african green monkey Vero 76 cells assessed as virus titer reduction incubated for 48 hrs by plaque assay; format: functional, organism-based
[1] = Half life in Sprague-Dawley rat at 1 mg/kg, iv; format: ADME, organism-based; conditions: in vivo
How it was run: (§1)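 Rat pharmacokinetics: single intravenous dose of 1 mg/kg or intraperitoneal dose of 2.5 mg/kg. Plasma inhibitor levels were followed over time, and half-life and total body clearance were derived for each route. Cmax and time to Cmax were also derived after intraperitoneal dosing.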

West Nile virus = assay: Antiviral activity against West Nile virus infected in […] cells assessed as virus titer reduction incubated for 48 hrs by plaque assay; format: functional, organism-based; conditions: Vero 76, 48 h
How it was run: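 Huh-7 cells infected with dengue virus type 2 (strain 16681) or West Nile virus, then cultured with inhibitor. Supernatants were collected 48 h post-infection and titrated by plaque assay on VeroE6 cells (n = 2, mean ± standard deviation). EC50 was calculated from the titer data.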

[2] = Toxicity in rat assessed as mortality at 1 mg/kg, iv; format: organism-based; conditions: in vivo
Human orthopneumovirus = assay: Antiviral activity against RSV A2 infected in A549 cells assessed as reduction in plaque formation incubated for 72 hrs upto 10 uM followed by viral infection at MOI of 1 for 1 hr by multicycle replication assay; format: functional, organism-based; conditions: human respiratory syncytial virus, dose microM <=10, time 72.0 hrs
How it was run: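 A549 human lung cells were inoculated with RSV A2 at MOI 1 for 1 h, washed, then kept with inhibitor at 0.5–10 μM (0.1–2.5 μM for one compound) or without inhibitor. Supernatants were collected at 16, 24, 48 and 72 h post infection. Titres (PFU/mL) were read by plaque assay, mean ± standard deviation, n = 3.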

[3] = Plasma concentration in Sprague-Dawley rat at 2.5 mg/kg, ip measured after 3 hrs; format: ADME, organism-based
[4] = Total body clearance in Sprague-Dawley rat at 1 mg/kg, iv; format: ADME, organism-based; conditions: in vivo; how it was run: as §1
[5] = Half life in Sprague-Dawley rat at 2.5 mg/kg, ip; format: ADME, organism-based; conditions: in vivo; how it was run: as §1
[6] = Cmax in Sprague-Dawley rat at 2.5 mg/kg, ip; format: ADME, organism-based; parameters: route intraperitoneal, dose 2.5 mg/kg; conditions: in vivo
How it was run: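 Rats received a single intraperitoneal dose of 2.5 mg/kg. Plasma drug levels were followed over time, and half-life, total body clearance, and peak plasma concentration with its time were derived from the concentration–time profile.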

[7] = Total body clearance in Sprague-Dawley rat at 2.5 mg/kg, ip; format: ADME, organism-based; conditions: in vivo; how it was run: as §1
[8] = Cytotoxicity against african green monkey Vero 76 cells by Cell Titer Glo assay; format: cell-based; conditions: chlorocebus sabaeus
Prothrombin = Prothrombin (Bos taurus, UniProt P00735); assay: Inhibition of bovine thrombin using Tos-Gly-Pro-Arg-AMC as substrate by fluorescence assay
Plasminogen = Plasminogen (Homo sapiens, UniProt P00747); assay: Inhibition pf human plasmin using Mes-Darg-Phe-Arg-AMC as substrate by fluorescence assay
Sequence of Plasminogen (P00747 97-580 limits assumed): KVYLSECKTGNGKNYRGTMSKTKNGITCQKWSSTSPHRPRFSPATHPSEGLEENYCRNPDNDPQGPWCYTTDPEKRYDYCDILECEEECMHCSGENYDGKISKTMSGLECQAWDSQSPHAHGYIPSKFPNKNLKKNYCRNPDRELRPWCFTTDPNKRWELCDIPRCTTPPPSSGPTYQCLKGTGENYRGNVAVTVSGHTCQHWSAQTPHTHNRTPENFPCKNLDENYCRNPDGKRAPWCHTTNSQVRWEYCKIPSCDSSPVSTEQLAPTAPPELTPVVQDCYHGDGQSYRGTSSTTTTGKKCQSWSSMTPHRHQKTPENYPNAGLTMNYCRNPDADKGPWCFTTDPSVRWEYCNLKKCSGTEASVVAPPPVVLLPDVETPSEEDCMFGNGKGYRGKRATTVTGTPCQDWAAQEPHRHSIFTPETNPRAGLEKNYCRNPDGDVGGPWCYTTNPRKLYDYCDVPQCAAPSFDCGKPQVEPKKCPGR
Sequence of Plasminogen (P00747 581-810 limits assumed): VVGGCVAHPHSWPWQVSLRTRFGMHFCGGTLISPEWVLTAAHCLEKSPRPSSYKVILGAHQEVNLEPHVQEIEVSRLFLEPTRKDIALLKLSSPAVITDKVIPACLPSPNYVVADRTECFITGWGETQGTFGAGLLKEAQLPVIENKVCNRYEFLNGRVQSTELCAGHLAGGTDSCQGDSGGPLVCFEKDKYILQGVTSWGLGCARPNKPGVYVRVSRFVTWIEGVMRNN

Coagulation factor X = Coagulation factor X (Homo sapiens, UniProt P00742); assay: Inhibition of human factor Xa using Mes-Darg-Pro-Arg-AMC as flurogenic substrate by fluorescence assay
Sequence of Coagulation factor X (P00742 41-179 limits assumed): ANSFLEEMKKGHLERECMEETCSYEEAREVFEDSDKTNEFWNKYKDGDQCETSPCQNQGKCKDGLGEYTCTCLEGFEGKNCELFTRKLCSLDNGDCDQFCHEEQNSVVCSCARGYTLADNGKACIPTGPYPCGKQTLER
Sequence of Coagulation factor X (P00742 235-488 limits assumed): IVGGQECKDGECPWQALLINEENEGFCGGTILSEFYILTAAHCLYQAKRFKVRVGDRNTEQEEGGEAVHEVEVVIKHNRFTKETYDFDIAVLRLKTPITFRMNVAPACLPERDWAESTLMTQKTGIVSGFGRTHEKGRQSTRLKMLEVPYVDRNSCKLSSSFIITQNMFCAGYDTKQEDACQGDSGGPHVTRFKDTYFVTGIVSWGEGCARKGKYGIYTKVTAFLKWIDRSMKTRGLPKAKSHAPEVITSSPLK

Sequence of Furin (P09958 whole entry): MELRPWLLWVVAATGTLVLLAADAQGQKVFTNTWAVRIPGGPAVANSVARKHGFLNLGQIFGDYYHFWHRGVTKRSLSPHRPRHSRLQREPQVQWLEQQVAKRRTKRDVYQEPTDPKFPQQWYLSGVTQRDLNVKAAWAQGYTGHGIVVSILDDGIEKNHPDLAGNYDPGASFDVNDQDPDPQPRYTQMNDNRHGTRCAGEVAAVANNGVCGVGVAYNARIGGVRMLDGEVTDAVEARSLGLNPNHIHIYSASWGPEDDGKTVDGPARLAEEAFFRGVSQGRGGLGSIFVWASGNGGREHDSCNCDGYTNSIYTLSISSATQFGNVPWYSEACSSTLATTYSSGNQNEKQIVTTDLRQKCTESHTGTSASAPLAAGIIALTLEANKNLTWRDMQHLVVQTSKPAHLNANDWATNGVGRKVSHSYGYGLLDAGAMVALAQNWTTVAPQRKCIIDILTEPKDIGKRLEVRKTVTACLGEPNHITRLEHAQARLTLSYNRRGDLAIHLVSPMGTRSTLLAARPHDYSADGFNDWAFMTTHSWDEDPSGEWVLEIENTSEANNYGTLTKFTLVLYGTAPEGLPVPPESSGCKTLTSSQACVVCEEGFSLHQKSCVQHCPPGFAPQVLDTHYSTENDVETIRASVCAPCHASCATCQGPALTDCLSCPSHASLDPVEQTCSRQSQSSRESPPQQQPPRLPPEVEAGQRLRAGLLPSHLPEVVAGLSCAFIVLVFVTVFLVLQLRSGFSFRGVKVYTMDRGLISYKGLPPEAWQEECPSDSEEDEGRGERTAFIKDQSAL

**Q.** With `CC(C)(C)[C@H](NC(=O)[C@H](CCCNC(=N)N)NC(=O)Cc1ccc(CN)cc1)C(=O)N[C@@H](CCONC(=N)N)C(=O)NCc1ccc(C(=N)N)cc1` as the compound, how does the Ki (Furin) read?
**A.** Its Ki is 0.0768 nM.

**Q.** Which Ki (Furin) does the source give for `CC(C)(C)[C@H](NC(=O)[C@H](CCONC(=N)N)NC(=O)Cc1ccc(CN)cc1)C(=O)N[C@@H](CCONC(=N)N)C(=O)NCc1ccc(C(=N)N)cc1` here?
**A.** The Ki was 0.0342 nM.

**Q.** With `CC(C)(C)[C@H](NC(=O)[C@H](CCONC(=N)N)NC(=O)Cc1ccc(CNC(=N)N)cc1)C(=O)N[C@@H](CCONC(=N)N)C(=O)NCc1ccc(C(=N)N)cc1` as the compound, how does the EC50 (dengue virus type 2) read?
**A.** Its EC50 is 1500 nM.

**Q.** And the half-life [1]?
**A.** Its half-life is 0.9 h.

**Q.** And the EC50 (West Nile virus)?
**A.** Its EC50 is 1460 nM.

**Q.** What about the Activity [2] of the same compound?
**A.** Its Activity is “Non-Toxic”.

**Q.** What about the Activity (Human orthopneumovirus) of the same compound?
**A.** The Activity was “Active”.

**Q.** What about the concentration at 3 h [3] of the same compound?
**A.** The concentration at 3 h was greater than 1000 ng/mL.

**Q.** What about the clearance [4] of the same compound?
**A.** The clearance was 7.37 mL/min/kg.

**Q.** And the half-life [5]?
**A.** Its half-life is 1.6 h.

**Q.** What about the Cmax [6] of the same compound?
**A.** Its Cmax is 3160 ng/mL.

**Q.** What about the CL/F [7] of the same compound?
**A.** Its CL/F is 4.55 mL/min/kg.

**Q.** And the CC50 [8]?
**A.** The CC50 was greater than 50000 nM.

**Q.** For `CC(C)(C)[C@H](NC(=O)[C@H](CCONC(=N)N)NC(=O)Cc1ccc(CNC(=N)N)cc1)C(=O)N[C@@H](CCCCN)C(=O)NCc1ccc(C(=N)N)cc1`, which Activity (Human orthopneumovirus) is on record?
**A.** The Activity was “Active”.

**Q.** What about the Ki (Furin) of the same compound?
**A.** The Ki was 0.0363 nM.

**Q.** What does the source list for `CC(C)(C)[C@H](NC(=O)[C@H](CCCNC(=N)N)NC(=O)Cc1ccc(CNC(=N)N)cc1)C(=O)N[C@@H](CCCNC(=N)N)C(=O)NCc1ccc(C(=N)N)cc1`?
**A.** EC50 (dengue virus type 2): 760 nM; Ki (Prothrombin): > 3000 nM; EC50 (West Nile virus): 910 nM; Ki (Plasminogen): > 3000 nM; Activity (Human orthopneumovirus): Active; Ki (Coagulation factor X): > 3000 nM; CC50 [8]: > 50000 nM

**Q.** Which Ki (Furin) does the source give for `CC(C)(C)[C@H](NC(=O)[C@H](CCCNC(=N)N)NC(=O)Cc1ccc(CNC(=N)N)cc1)C(=O)N[C@@H](CCONC(=N)N)C(=O)NCc1ccc(C(=N)N)cc1` here?
**A.** The Ki was 0.0131 nM.

**Q.** With `CC(C)(C)[C@H](NC(=O)[C@H](CCONC(=N)N)NC(=O)Cc1ccc(CN)cc1)C(=O)N[C@@H](CCCCN)C(=O)NCc1ccc(C(=N)N)cc1` as the compound, how does the Activity (Human orthopneumovirus) read?
**A.** The Activity was “inactive”.
